{"source": "paper PMC12005346", "about": "(ACS chemical neuroscience, 2023)", "key": {"[1]": {"target": "human KOR expressed in CHO cells (Homo sapiens, UniProt P41145)", "sequence (P41145 whole entry)": "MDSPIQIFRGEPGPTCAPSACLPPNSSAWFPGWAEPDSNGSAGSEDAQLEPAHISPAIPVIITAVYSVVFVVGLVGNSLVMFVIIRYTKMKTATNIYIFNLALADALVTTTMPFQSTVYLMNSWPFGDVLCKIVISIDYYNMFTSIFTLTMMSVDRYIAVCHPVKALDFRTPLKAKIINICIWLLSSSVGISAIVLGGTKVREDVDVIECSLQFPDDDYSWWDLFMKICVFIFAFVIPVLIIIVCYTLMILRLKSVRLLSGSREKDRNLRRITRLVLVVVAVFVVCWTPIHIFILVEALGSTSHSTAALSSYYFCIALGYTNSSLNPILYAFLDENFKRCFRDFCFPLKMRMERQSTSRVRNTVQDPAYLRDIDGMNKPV", "experiment": "35S-GTPγS coupling assay at KOR", "type": "biochemical", "summary_of_the_method": "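Test compounds stimulated 35S-GTPγS coupling at human MOR, DOR or KOR expressed in CHO cells. Reference agonists were included to validate the assay: DAMGO for MOR, SNC80 for DOR and U50,488 for KOR. EC50 and EMAX were calculated separately for each independent experiment and reported as mean ± SEM of N ≥ 3 experiments.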"}, "[2]": {"test_system": "formalin-induced pain", "experiment": "Formalin test", "type": "in vivo, mouse", "conditions": "s.c. hind paw 100 nmol/20 μL, 15 min before formalin", "summary_of_the_method": "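Test compound (100 nmol/20 μL) was injected s.c. into the left dorsal hind paw 15 min before formalin (1% in saline, 20 μL/paw) in the same paw. Vehicle was DMSO/saline 1:5 v/v, […] s.c. Total licking/biting time was scored in the early and late phases. Analysis was two-way ANOVA with Tukey's test.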"}, "[3]": {"test_system": "dependence and withdrawal", "experiment": "Naloxone-precipitated withdrawal", "type": "in vivo, CD-1 mice", "conditions": "3.2 mg/kg s.c. repeated dosing, naloxone 30 mg/kg i.p. on day 4"}, "[4]": {"test_system": "response to thermal nociceptive stimuli", "experiment": "Hot plate test after i.c.v. administration", "type": "in vivo, mouse", "conditions": "i.c.v. 0.6 nmol/10 μL, 90 to 120 min after administration", "summary_of_the_method": "(§1)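 Mice received test compound i.c.v. at 0.6 nmol/10 μL. Vehicle was DMSO/saline 1:5 v/v, 10 μL/mouse. Hot plate and tail flick responses to thermal stimuli were recorded as a time course starting 15 min after dosing and expressed as % MPE. Groups were N = 12 or 7. Analysis was two-way ANOVA with Tukey's test versus vehicle.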"}, "[5]": {"test_system": "response to thermal nociceptive stimuli", "experiment": "Tail flick test after i.c.v. administration", "type": "in vivo, mouse", "conditions": "i.c.v. 0.6 nmol/10 μL, 90 to 120 min after administration", "summary_of_the_method": "as §1"}}, "note": "Where a name gives a salt, the structure may show the parent alone. *1 amine or outer side, *2 acyl side, *3 side chain or, on linkers, in order; H or OH if unused. Where a SMILES comes first, the peptide text is derived from it. Bridges are numbered along the chain shown (N, C = ends). Roman numbers before positions name the chains, in order. [ ]: non-standard residue; d: D form. Piperazine(1,4-diyl) = C1CN([*:2])CCN1[*:1]; Phe(4-F) = N[C@@H](Cc1ccc(F)cc1)C(=O)O; Dmt = Cc1cc(O)cc(C)c1C[C@H](N)C(=O)O; oXylylene = c1ccc(C[*:2])c(C[*:1])c1"}
{"molecule": "Cc1cc(O)cc(C)c1C[C@H](N)C(=O)N[C@@H]1CSCc2ccccc2CSC[C@@H](NC(=O)[C@@H](N)Cc2c(C)cc(O)cc2C)C(=O)NCC(=O)N[C@@H](Cc2ccc(F)cc2)C(=O)N2CCN(CC2)C(=O)[C@H](Cc2ccc(F)cc2)NC(=O)CNC1=O", "note": "[MJ4, 2 TFA c(Dmt-D-Cys-Gly-P-F-Phe)2-piperazine o-Xylene] (I: H-[Dmt][dC]G[Phe(4-F)] / II: H-[Dmt][dC]G[Phe(4-F)]; linker I:2-II:2 via oXylylene; linker I:C-II:C via Piperazine(1,4-diyl))", "values": [{"measurement": "KOR agonist activity, in words", "setting": "[1]", "result": "more potent agonist activity"}, {"measurement": "licking/biting behavior induced by formalin, early phase", "setting": "[2]", "result": "did not change the effects induced by formalin"}, {"measurement": "licking/biting behavior induced by formalin, late phase", "setting": "[2]", "result": "did not change the effects induced by formalin"}]}
{"molecule": "CN1CC[C@]23c4c5ccc(O)c4O[C@H]2[C@@H](O)C=C[C@H]3[C@H]1C5", "note": "[morphine]", "values": [{"measurement": "urine/feces output in naloxone-precipitated withdrawal", "setting": "[3]", "result": "comparable urine/feces output"}]}
{"molecule": "biphalin", "values": [{"measurement": "antinociceptive effect (% MPE), hot plate", "setting": "[4]", "result": "antinociceptive effects steadily decrease"}, {"measurement": "antinociceptive effect (% MPE), tail flick", "setting": "[5]", "result": "antinociceptive effects steadily decrease"}]}
